A short description of data set [1]: Aqueous solubility of compound in PBS buffer at pH 7.4 by HPLC analysis. In kind it is physicochemical.
Data set [2] is described as follows: Cytotoxicity against human EU1 cells assessed as reduction in cell viability by WST8 assay. In kind it is functional, cell-based. The note with it: EU-1. The procedure, abridged: (§1)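 WST-8 viability read-out in HeLa cells and in an in-house established wild-type p53 leukemia line (EU-1). IC50 derived from the concentration–response data.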
Data set [3] is described as follows: Prodrug conversion assessed as porcine liver Esterase-mediated compound hydrolysis by measuring half life by HPLC analysis. In kind it is ADME, Sus scrofa. The note with it: pig, isolated protein. A digest of the protocol:
(§2)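 Amino-acid ester prodrugs incubated with the hydrolytic enzyme in PBS, pH 7.4, at 37 °C. Release of parent anthraquinone monitored by HPLC, and half-life derived.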

Data set [4] is described as follows: Prodrug conversion in PBS buffer assessed as half life at pH 7.4 and 37 degC by HPLC analysis. In kind it is physicochemical.
The nature of data set [5]: Prodrug conversion assessed as porcine pancreas Kallikrein-mediated compound hydrolysis by measuring half life by HPLC analysis. The format is ADME, Sus scrofa. The settings on record: pig. The procedure, abridged: as §2
The test system of a further data set is HeLa. Put plainly: Cytotoxicity against human HeLa cells assessed as reduction in cell viability by WST8 assay. In kind it is functional, cell-based. The procedure, abridged:
as §1

The target in data set [6] is E3 ubiquitin-protein ligase Mdm2 (Homo sapiens) (UniProt Q00987). Put plainly: Induction of MDM2 degradation in human EU1 cells assessed as upregulation of p53 protein expression at 0.8 uM incubated for 15 hrs by Western blot analysis. In kind it is cell-based. The procedure, abridged:
(§3)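 EU-1 is an in-house established leukemia line carrying wild-type p53. Cells were exposed across a series of concentrations and incubation times, then lysed. MDM2 and p53 protein levels were read by Western blot.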

Data set [7] has the same target. Description: Induction of MDM2 degradation in human EU1 cells assessed as upregulation of p53 protein expression incubated for 15 hrs by Western blot analysis. In kind it is cell-based. A digest of the protocol:
as §3

Data set [8] shares this target. Description: Induction of MDM2 degradation in human EU1 cells assessed as downregulation of MDM2 protein expression incubated for 15 hrs by Western blot analysis. In kind it is cell-based. A digest of the protocol: as §3
Data set [9] shares this target. Put plainly: Induction of MDM2 degradation in human EU1 cells assessed as upregulation of p53 protein expression at 1 uM incubated for 4 to 8 hrs by Western blot analysis. In kind it is cell-based. A digest of the protocol: as §3
For data set [10] the target is unchanged. Description: Induction of MDM2 degradation in human EU1 cells assessed as downregulation of MDM2 protein expression at 1 uM by Western blot analysis. The format is cell-based. The note with it: TDE = time-dependent effect. A digest of the protocol:
as §3

Data set [11] has the same target. Description: Induction of MDM2 degradation in human EU1 cells assessed as upregulation of p53 protein expression at 1 uM by Western blot analysis. The settings on record: TDE = time-dependent effect. In kind it is cell-based. The procedure, abridged:
as §3

Data set [12] shares this target. Description: Induction of MDM2 degradation in human EU1 cells assessed as downregulation of MDM2 protein expression at 1 uM incubated for 4 to 16 hrs by Western blot analysis. The format is cell-based. A digest of the protocol: as §3
The target is the same in data set [13]. Description: Induction of MDM2 degradation in human EU1 cells assessed as downregulation of MDM2 protein expression at 0.8 uM incubated for 15 hrs by Western blot analysis. The format is cell-based. The procedure, abridged:
as §3

Data set [14] in a line: Prodrug conversion in cell culture media assessed as half life. In kind it is physicochemical.
The nature of data set [15]: Prodrug conversion in none-denaturated human EU1 cell lysates assessed as N-[4,5-bis(2-hydroxyethoxy)-9,10-dioxo-2-anthryl]-2-chloro-acetamide release measured within 15 mins by HPLC analysis. The format is ADME, subcellular, Lysate. The note with it: 0.25 h. A digest of the protocol: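 Prodrug incubated with non-denatured lysate of EU-1 cells, an in-house wild-type p53 leukemia line, to assess activation by cellular components. Read-out was cleavage of the amino acid ester bond releasing the parent anthraquinone, followed over time.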

[16] abbreviates: PBS buffer, read-out: solubility.

SMILES strings stand for the structures. pIC50: −log10 of the molar value. Values after ≈ are worked out from the molar mass of the structure shown. Active and inactive are the calls of the source. No cut-off for these calls is given here.

E3 ubiquitin-protein ligase Mdm2 (Homo sapiens), sequence (Q00987 whole entry, looked up): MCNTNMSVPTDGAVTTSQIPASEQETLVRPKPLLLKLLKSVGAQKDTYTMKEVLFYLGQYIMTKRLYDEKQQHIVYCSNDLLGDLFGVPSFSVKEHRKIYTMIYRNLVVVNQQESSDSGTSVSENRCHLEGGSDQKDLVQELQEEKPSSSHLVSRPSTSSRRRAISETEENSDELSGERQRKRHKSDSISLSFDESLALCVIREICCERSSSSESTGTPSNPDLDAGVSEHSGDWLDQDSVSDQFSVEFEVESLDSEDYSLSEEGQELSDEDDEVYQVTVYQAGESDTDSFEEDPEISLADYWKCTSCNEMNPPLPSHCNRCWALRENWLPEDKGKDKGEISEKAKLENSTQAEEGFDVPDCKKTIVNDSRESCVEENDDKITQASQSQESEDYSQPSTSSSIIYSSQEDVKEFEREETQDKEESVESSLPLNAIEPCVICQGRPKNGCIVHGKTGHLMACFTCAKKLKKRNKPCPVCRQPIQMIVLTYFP

In the case of `Cl.N[C@@H](Cc1ccc(O)cc1)C(=O)OCCOc1cccc2c1C(=O)c1c(OCCOC(=O)[C@@H](N)Cc3ccc(O)cc3)cc(NC(=O)CCl)cc1C2=O`, the solubility in data set [1] (setting [16]) is > 100 mg/mL. Moreover, the pIC50 is 5.90 in data set [2] and 5.27 with HeLa. The results for the t1/2 in data set [3], in data set [4] and in [5] were 1.7 min, 70.6 min and 6.5 min, respectively.
Turning to `Cl.N=C(N)NCCC[C@H](N)C(=O)OCCOc1cccc2c1C(=O)c1c(OCCOC(=O)[C@@H](N)CCCNC(=N)N)cc(NC(=O)CCl)cc1C2=O`, the solubility in data set [1] (setting [16]) is > 100 mg/mL. Also, the negative logarithm of the IC50 (pIC50) in [2] was 5.68; in the data set with HeLa it was 4.89. The results for the t1/2 in data set [3], in data set [4] and in data set [5] were 63 min, 187.1 min and 0.2 min, respectively.
`O=C(CCl)Nc1cc(O)c2c(c1)C(=O)c1cccc(O)c1C2=O`: the solubility in data set [1] (buffer) is 0.0085 mg/mL (≈ 25.6 µM).
Turning to `CC[C@H](C)[C@H](N)C(=O)OCCOc1cccc2c1C(=O)c1c(OCCOC(=O)[C@@H](N)[C@@H](C)CC)cc(NC(=O)CCl)cc1C2=O.Cl`, in data set [1] (setting [16]), the solubility was > 100 mg/mL. Besides, the pIC50 in data set [2] was 5.94; in the data set with HeLa it was 5.24. Besides, the t1/2 in [3] is recorded as 24.3 min; in [4], 154.5 min; in data set [5], 48.4 min.
Compound `Cl.N[C@@H](Cc1ccccc1)C(=O)OCCOc1cccc2c1C(=O)c1c(OCCOC(=O)[C@@H](N)Cc3ccccc3)cc(NC(=O)CCl)cc1C2=O` yielded a solubility in data set [1] (buffer) of 703 mg/mL. For the same compound, the negative logarithm of the IC50 (pIC50) in data set [2] was 5.91; in the data set with HeLa, 5.25. The t1/2 in data set [3] was 1 min; in data set [4], 73.7 min; in [5], 6.5 min.
`Cl.NC(=O)CC[C@H](N)C(=O)OCCOc1cccc2c1C(=O)c1c(OCCOC(=O)[C@@H](N)CCC(N)=O)cc(NC(=O)CCl)cc1C2=O`: the solubility in [1] (setting [16]) is > 100 mg/mL. Moreover, the figures for the pIC50 (in data set [2]; with HeLa) were 5.84 and 4.91, respectively. The t1/2 in [3] is reported as 73 min; in data set [4], 137.1 min; in data set [5] it was 66.9 min.
Regarding `C[C@H](N)C(=O)OCCOc1cccc2c1C(=O)c1c(OCCOC(=O)[C@H](C)N)cc(NC(=O)CCl)cc1C2=O.Cl`, the solubility in [1] (setting [16]) was > 100 mg/mL. The pIC50 in [2] was 5.78; in the data set with HeLa it was 5.09. The t1/2 was 6.2 min in [3], 100.9 min in data set [4] and 24.7 min in data set [5].
Regarding `CSCC[C@H](N)C(=O)OCCOc1cccc2c1C(=O)c1c(OCCOC(=O)[C@@H](N)CCSC)cc(NC(=O)CCl)cc1C2=O.Cl`, in [1] (setting [16]), the solubility was > 100 mg/mL. Also, the pIC50 was 5.91 in data set [2] and 5.15 in the data set with HeLa. Moreover, the t1/2 in [3] is 3.7 min; in data set [4] it was 44.8 min; in data set [5], 12 min.
Take `O=C(CCl)Nc1cc(OCCO)c2c(c1)C(=O)c1cccc(OCCO)c1C2=O`: the solubility in data set [1] (buffer) is 0.06 mg/mL (≈ 143 µM). Besides, the result in data set [6], in [9], in data set [12] and in data set [13] was Active. Besides, the Activity result in data set [7] is “Dose-dependent effect”; in [8] it was “Dose-dependent effect”; in data set [10], “Tde”; in data set [11], “Tde”. Also, the negative logarithm of the IC50 (pIC50) is 6.05 in data set [2] and 5.42 with HeLa.
With `Cl.NCCCC[C@H](N)C(=O)OCCOc1cccc2c1C(=O)c1c(OCCOC(=O)[C@@H](N)CCCCN)cc(NC(=O)CCl)cc1C2=O`, the solubility in data set [1] (setting [16]) is > 100 mg/mL. The negative logarithm of the IC50 (pIC50) in data set [2] was 5.89; in the data set on HeLa, 4.97. Further, the results for the t1/2 in data set [3], in data set [4] and in data set [5] were 44.2 min, 140.8 min and 2.4 min, respectively.
For the compound `Cl.NCC(=O)OCCOc1cccc2c1C(=O)c1c(OCCOC(=O)CN)cc(NC(=O)CCl)cc1C2=O`, the solubility in data set [1] (setting [16]) is > 100 mg/mL. Also, the values for the pIC50 (in [2]; with HeLa) were 5.96 and 5.44, respectively. In addition, the t1/2 was 19.3 min in data set [14], 10.1 min in data set [3], 31.5 min in data set [4] and 35.9 min in data set [5].
Consider `CC(C)C[C@H](N)C(=O)OCCOc1cccc2c1C(=O)c1c(OCCOC(=O)[C@@H](N)CC(C)C)cc(NC(=O)CCl)cc1C2=O.Cl`, for which the solubility in [1] (setting [16]) is > 100 mg/mL. The negative logarithm of the IC50 (pIC50) in data set [2] was 5.93; in the data set with HeLa it was 5.55. Moreover, the results for the t1/2 in data set [3], in data set [4] and in data set [5] were 2.5 min, 127.7 min and 39.6 min, respectively.
In the case of `CC(C)[C@H](N)C(=O)OCCOc1cccc2c1C(=O)c1c(OCCOC(=O)[C@@H](N)C(C)C)cc(NC(=O)CCl)cc1C2=O.Cl`, the solubility in data set [1] (setting [16]) was > 100 mg/mL. Besides, the negative logarithm of the IC50 (pIC50) was 5.97 in data set [2] and 5.38 in the data set with HeLa. In addition, the t1/2 is 25.3 min in data set [3], 147.7 min in data set [4] and 126.3 min in [5]. In data set [15], the Drug metabolism result was “Metabolite_Detected”.
With `Cl.N[C@@H](CCC(=O)O)C(=O)OCCOc1cccc2c1C(=O)c1c(OCCOC(=O)[C@@H](N)CCC(=O)O)cc(NC(=O)CCl)cc1C2=O`, the solubility in [1] (setting [16]) was > 100 mg/mL. In addition, the values for the pIC50 (in data set [2]; in the data set on HeLa) were 5.49 and 5.04, respectively. The t1/2 in [14] was found to be 156.1 min; in data set [3] it was 117.9 min; in data set [4], 268.6 min; in [5] it was 110 min.

For the origin of these results see ChEMBL document CHEMBL4602615, “Upregulation of p53 through induction of MDM2 degradation: Amino acid prodrugs of anthraquinone analogs” (Bioorg Med Chem Lett, 2020).
